{"data": "Results from different studies", "target": "5-hydroxytryptamine receptor 2A (HTR2A, Homo sapiens, UniProt P28223)", "note": "Each line is one published result; the experiments were not run side by side."}
{"Compound": "COc1ccccc1N1CCN(CCN(C(=O)C2CCCCC2)c2ccccn2)CC1", "observed": "ligand displacement", "method": "radioligand", "notes": "cell membranes", "quantity": "Ki", "result": "331 nM"}
{"Compound": "NCCc1c[nH]c2ccc(F)cc12", "observed": "ligand displacement", "method": "radioligand", "quantity": "Ki", "result": "3910 nM"}
{"Compound": "COc1cc2c3c(c1OC)-c1ccccc1CC3NCC2 (centres unmarked)", "observed": "ligand displacement", "method": "radioligand", "notes": "cell membranes", "quantity": "Ki", "result": "925 nM"}
{"Compound": "OC(c1ccc(F)cc1)C(F)(F)CCN1CCC(O)(c2ccc(Cl)cc2)CC1 (racemic)", "observed": "cell-free assay", "method": "radioligand", "quantity": "Ki", "result": "1010 nM"}
{"Compound": "C[C@H](N)Cn1ccc2cc(F)c(Cl)cc21", "observed": "ligand displacement", "method": "radioligand", "notes": "cell membranes", "quantity": "Ki", "result": "13.1 nM"}
{"Compound": "CN(C)CCc1c[nH]c2ccccc12", "observed": "cell-free assay", "quantity": "Ki", "result": "1510 nM"}
{"Compound": "c1ccc2c(C3CCNCC3)noc2c1", "observed": "ligand displacement", "method": "radioligand", "notes": "cell membranes", "quantity": "Ki", "result": "271 nM"}
{"Compound": "Cc1[nH]c2ccccc2c1CCN", "observed": "ligand displacement", "method": "radioligand", "quantity": "Ki", "result": "7770 nM"}
{"Compound": "CN(C)[C@@H]1Cc2ccccc2[C@@H](c2ccccc2)C1 (relative stereo)", "observed": "inositol phosphate", "mode": "antagonist", "quantity": "Kb", "result": "460 nM"}
{"Compound": "Cc1nc2n(c(=O)c1CCN(C)CCc1c[nH]c3cc(F)ccc13)CCCC2", "observed": "ligand displacement", "method": "radioligand", "notes": "cell membranes", "quantity": "Ki", "result": "25.8 nM"}
{"Compound": "CC[C@H](C)[C@H](NC(=O)[C@H](CCCNC(=N)N)NC(=O)[C@H](CC(C)C)NC(=O)[C@@H](N)Cc1ccccc1)C(=O)N[C@@H](CCCNC(=N)N)C(=O)N1CCC[C@H]1C(=O)N[C@@H](CCCCN)C(=O)O", "observed": "cell-free assay", "method": "radioligand", "quantity": "Ki", "result": "> 10000 nM"}
{"Compound": "CCCCCNC(=N)N/N=C/c1c[nH]c2ccc(OC)cc12", "observed": "cell-free assay", "quantity": "IC50", "result": "127 nM"}
{"Compound": "COc1cc2c3c(c1OC)-c1cc4c(cc1CC3N(C)CC2)OCO4 (centres unmarked)", "observed": "calcium signal", "mode": "antagonist", "quantity": "Kb", "result": "830 nM"}
{"Compound": "COc1cc2c3c(c1OC)-c1ccccc1C[C@H]3N(C)CC2", "observed": "ligand displacement", "method": "radioligand", "notes": "cell membranes", "quantity": "Ki", "result": "150 nM"}
